The source made the active and inactive calls.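 How the source made its calls, unless noted: active means GFP response above 150% of the DMSO level; inconclusive means fewer than 70 events counted for a yeast strain; inactive means the rest.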

Test [1] can be described thus: RPL19A-GFP modulators, yeast TOR pathway, confirmation, cell-based, S. cerevisiae, flow cytometry, cherry picks, mother/daughter gates (AID 2270;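 active means GFP response below 50% of the DMSO control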). The settings on record: S. cerevisiae RPL19A-GFP strain, 3 h, at 10 µM, stronger effect = lower value, 100 = same GFP as DMSO wells. For orientation: In flow cytometry, cells or beads pass a laser one at a time.
The nature of test [2]: LAP4-GFP expression modulators in yeast, confirmation, cell-based, cherry picks, flow cytometry, mother/daughter gates (AID 2271;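 active means GFP response above 150% of the DMSO control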;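 further: ratio of sample to DMSO plate mean so 100% equals DMSO level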). The settings on record: S. cerevisiae LAP4-GFP strain, 3 h, at 10 µM, stronger effect = higher value, 100 means same as DMSO control. Put shortly: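 System: Alexa 633-stained baker's yeast GFP-fusion strain / Medium: synthetic complete (SC) yeast growth medium / Doses: compound at 10 µM, single point / Times: 3 h treatment at 30 °C with rotation / Detection: HT flow cytometry, GFP fluorescence channel / Benchmarks: DMSO-only negative wells, rapamycin 400 ng/mL positive wells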

The nature of test [3]: modulators of MEP2-GFP levels in yeast, confirmation, S. cerevisiae, flow cytometry GFP, cherry picks (AID 2272;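 active means GFP response above 150% of the DMSO control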;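 further: ratio of well signal to plate DMSO mean so 100% equals DMSO level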). The settings on record: S. cerevisiae MEP2-GFP strain, 3 h, at 10 µM, stronger effect = higher value.
A short description of test [4]: AGP1-GFP expression modulators, hit retest, confirmation, cell-based, flow cytometry, S. cerevisiae, cherry picks (AID 2273).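 Further: median GFP channel fluorescence over the whole cell population gate.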 The settings on record: S. cerevisiae AGP1-GFP strain, 3 h, at 10 µM.
Test [5] can be described thus: modulators of CIT2-GFP expression in yeast, confirmation, S. cerevisiae, GFP fusion, cherry picks, mother/daughter gates (AID 2274). The settings on record: S. cerevisiae CIT2-GFP strain, flow cytometry, 3 h, at 10 µM, stronger effect = higher value.
[6] abbreviates: measured here: daughter cell gate.
[7] abbreviates: measured here: mother cell gate.
Setting [8] is: measured here: daughter cell gate response.
Setting [9] is: measured here: mother cell gate response.

As for `Cc1ccc(-c2nc(NC(=O)c3nn(C)cc3[N+](=O)[O-])sc2C)cc1C`, the GFP response vs DMSO is 101% (inactive) in test [1], 101% in test [1] (setting [6]), 102% in test [1] (setting [7]) and 97.5% (inactive) in test [3]. Moreover, the figures for the GFP response relative to DMSO in test [2], in test [2] (setting [8]) and in test [2] (setting [9]) were 95.3% (inactive), 92.2% and 99.5%, respectively. The GFP response, % of DMSO in test [4] is 95.4% (inactive); in test [5], 93.5% (inactive); in test [5] (setting [6]) it was 94.6%; in test [5] (setting [7]) it was 93.3%.

Consider `Cc1ccc(/C(N)=N/OC(=O)c2ccc(F)cc2)cc1`, for which the GFP response vs DMSO is 102% (inactive) in test [1], 102% in test [1] (setting [6]), 99.2% in test [1] (setting [7]) and 108% (inactive) in test [3]. Moreover, the GFP response relative to DMSO in test [2] is 128% (inactive); in test [2] (setting [8]), 111%; in test [2] (setting [9]) it was 129%. For the same compound, the GFP response, % of DMSO is 76.8% (inactive) in test [4], 134% (inactive) in test [5], 121% in test [5] (setting [6]) and 133% in test [5] (setting [7]).

For `O=C(c1ccc2ccccc2c1)N1CCN(c2ccc(O)cc2)CC1`, the GFP response vs DMSO in test [1] is 101% (inactive); in test [1] (setting [6]), 100%; in test [1] (setting [7]) it was 101%; in test [3] it was 106% (inactive). For the same compound, the GFP response relative to DMSO is 101% (inactive) in test [2], 102% in test [2] (setting [8]) and 101% in test [2] (setting [9]). The GFP response, % of DMSO was 99.3% (inactive) in test [4], 103% (inactive) in test [5], 103% in test [5] (setting [6]) and 104% in test [5] (setting [7]).

Turning to `COc1ccc(NC2=C(Cl)C(=O)N(CCc3ccccc3)C2=O)c(OC)c1`, the GFP response vs DMSO is 98% (inactive) in test [1], 96.6% in test [1] (setting [6]), 97.2% in test [1] (setting [7]) and 98.8% (inactive) in test [3]. Further, the GFP response relative to DMSO in test [2] is 102% (inactive); in test [2] (setting [8]), 101%; in test [2] (setting [9]), 104%. Also, the GFP response, % of DMSO in test [4] was 97.9% (inactive); in test [5], 98.4% (inactive); in test [5] (setting [6]), 98.4%; in test [5] (setting [7]) it was 97.7%.

As to `Cc1ccc(C)c(NC(=O)c2ccccc2O)c1`, the GFP response vs DMSO in test [1] is 98.5% (inactive); in test [1] (setting [6]), 97%; in test [1] (setting [7]), 97.8%; in test [3] it was 101% (inactive). The figures for the GFP response relative to DMSO in test [2], in test [2] (setting [8]) and in test [2] (setting [9]) were 108% (inactive), 99% and 112%, respectively. Besides, the GFP response, % of DMSO in test [4] is 97.3% (inactive); in test [5], 93.1% (inactive); in test [5] (setting [6]) it was 95.8%; in test [5] (setting [7]), 96%.

Take `O=C(N=Nc1c(O)[nH]c2ccccc12)c1ccco1`: the GFP response vs DMSO in test [1] is 98.2% (inactive); in test [1] (setting [6]), 98.6%; in test [1] (setting [7]), 97.8%; in test [3] it was 98.8% (inactive). Moreover, the GFP response relative to DMSO in test [2] was 99.8% (inactive); in test [2] (setting [8]), 98.2%; in test [2] (setting [9]), 102%. The GFP response, % of DMSO in test [4] is 100% (inactive); in test [5] it was 103% (inactive); in test [5] (setting [6]), 102%; in test [5] (setting [7]), 102%.

`CN(O)/C=c1/ccc2c(n1)C(=O)C=CC=2`: the GFP response vs DMSO was 105% (inactive) in test [1], 108% in test [1] (setting [6]), 100% in test [1] (setting [7]) and 115% (inactive) in test [3]. In addition, the GFP response relative to DMSO in test [2] was 192% (active); in test [2] (setting [8]), 170%; in test [2] (setting [9]) it was 188%. In addition, the GFP response, % of DMSO is 93.2% (inactive) in test [4], 167% (active) in test [5], 150% in test [5] (setting [6]) and 161% in test [5] (setting [7]).

Take `Cc1noc(/C=C/c2ccccn2)c1[N+](=O)[O-]`: the GFP response vs DMSO in test [1] was 95.6% (inactive); in test [1] (setting [6]) it was 96.1%; in test [1] (setting [7]), 90.8%; in test [3], 99% (inactive). Moreover, the GFP response relative to DMSO in test [2] was 139% (inactive); in test [2] (setting [8]) it was 132%; in test [2] (setting [9]) it was 142%. In addition, the GFP response, % of DMSO in test [4] is 96.7% (inactive); in test [5], 90.1% (inactive); in test [5] (setting [6]), 97.4%; in test [5] (setting [7]), 84.6%.

As for `Cc1cc(N=Nc2ccccc2C(=O)O)c(C)c(C)c1O`, the GFP response vs DMSO was 99.8% (inactive) in test [1], 99.4% in test [1] (setting [6]), 99.3% in test [1] (setting [7]) and 114% (inactive) in test [3]. Also, the GFP response relative to DMSO in test [2] was 108% (inactive); in test [2] (setting [8]), 109%; in test [2] (setting [9]), 108%. In addition, the GFP response, % of DMSO in test [4] was 98.4% (inactive); in test [5], 126% (inactive); in test [5] (setting [6]), 129%; in test [5] (setting [7]), 125%.

As to `Cc1noc2ncnc(Sc3ccc(Br)cc3)c12`, the GFP response vs DMSO is 97.2% (inactive) in test [1], 94.2% in test [1] (setting [6]), 94.7% in test [1] (setting [7]) and 103% (inactive) in test [3]. In addition, the GFP response relative to DMSO in test [2] is 137% (inactive); in test [2] (setting [8]), 133%; in test [2] (setting [9]), 135%. Besides, the GFP response, % of DMSO is 98.8% (inactive) in test [4], 108% (inactive) in test [5], 106% in test [5] (setting [6]) and 105% in test [5] (setting [7]).

`O=C1c2cccc3cccc(c23)C(=O)N1c1nncs1`: the GFP response vs DMSO in test [1] was 103% (inactive); in test [1] (setting [6]), 102%; in test [1] (setting [7]), 103%; in test [3] it was 102% (inactive). For the same compound, the GFP response relative to DMSO in test [2] was 91.4% (inactive); in test [2] (setting [8]), 94.1%; in test [2] (setting [9]), 92.1%. The GFP response, % of DMSO is 99.8% (inactive) in test [4], 96.5% (inactive) in test [5], 94.8% in test [5] (setting [6]) and 99.8% in test [5] (setting [7]).

Take `O=c1c2c(-c3cccs3)csc2ncn1/N=C/c1ccccn1`: the GFP response vs DMSO in test [1] was 98.4% (inactive); in test [1] (setting [6]), 95.2%; in test [1] (setting [7]) it was 96.5%; in test [3], 99% (inactive). Further, the GFP response relative to DMSO in test [2] was 119% (inactive); in test [2] (setting [8]) it was 112%; in test [2] (setting [9]), 121%. Moreover, the GFP response, % of DMSO in test [4] was 99.2% (inactive); in test [5] it was 91.5% (inactive); in test [5] (setting [6]) it was 92%; in test [5] (setting [7]), 89.5%.

`Cc1nn(C)c(C(=O)Sc2cccc(Cl)c2)c1[N+](=O)[O-]`: the GFP response vs DMSO in test [1] is 99.6% (inactive); in test [1] (setting [6]), 97.6%; in test [1] (setting [7]) it was 99.4%; in test [3], 121% (inactive). In addition, the GFP response relative to DMSO in test [2] is 126% (inactive); in test [2] (setting [8]), 114%; in test [2] (setting [9]), 130%. Further, the GFP response, % of DMSO in test [4] is 102% (inactive); in test [5], 104% (inactive); in test [5] (setting [6]) it was 103%; in test [5] (setting [7]) it was 101%.

For `COc1ccccc1CN1C(=O)c2cccc3cccc(c23)C1=O`, the GFP response vs DMSO in test [1] is 100% (inactive); in test [1] (setting [6]), 100%; in test [1] (setting [7]), 100%; in test [3] it was 104% (inactive). For the same compound, the results for the GFP response relative to DMSO in test [2], in test [2] (setting [8]) and in test [2] (setting [9]) were 91.9% (inactive), 90.7% and 91.6%, respectively. Also, the GFP response, % of DMSO is 108% (inactive) in test [4], 99.3% (inactive) in test [5], 100% in test [5] (setting [6]) and 98% in test [5] (setting [7]).

(Values after PubChem BioAssay.)
